Experimental data reported in ChEMBL document CHEMBL1250451, “Mechanistic insights into a Ca2+-dependent family of alpha-mannosidases in a human gut symbiont” (Nat Chem Biol, 2010).

Tests used:
Format in all cases: protein assay
[1] = substrate: OC[C@H]1O[C@H](O[C@H]2[C@@H](O)[C@H](O)[C@@H](CO)O[C@@H]2O)[C@@H](O)[C@@H](O)[C@@H]1O; assay: (§1) Ratio of Kcat to Km for Bacteroides thetaiotaomicron GH92 alpha-mannosidase 3990 N601A mutant assessed as as mannose release after 16 hrs by HPLC relative to wild type enzyme
[2] = substrate: O=[N+]([O-])c1ccc(O[C@H]2O[C@H](CO)[C@@H](O)[C@H](O)[C@@H]2O)cc1; assay: as §1
[3] = substrate: O=[N+]([O-])c1ccc(O[C@H]2O[C@H](CO)[C@@H](O)[C@H](O)[C@@H]2O)c([N+](=O)[O-])c1; assay: as §1
[4] = substrate: OC[C@H]1O[C@H](O[C@H]2[C@@H](O)[C@H](O)[C@@H](CO)O[C@@H]2O)[C@@H](O)[C@@H](O)[C@@H]1O; assay: (§2) Activity of Bacteroides thetaiotaomicron GH92 alpha-mannosidase 3990 N601A mutant assessed as as mannose release after 16 hrs by HPLC relative to wild type enzyme
[5] = substrate: O=[N+]([O-])c1ccc(O[C@H]2O[C@H](CO)[C@@H](O)[C@H](O)[C@@H]2O)cc1; assay: as §2
[6] = substrate: OC[C@H]1O[C@H](O[C@H]2[C@@H](O)[C@H](O)[C@@H](CO)O[C@@H]2O)[C@@H](O)[C@@H](O)[C@@H]1O; assay: (§3) Ratio of Kcat to Km for Bacteroides thetaiotaomicron GH92 alpha-mannosidase 3990 Q602A mutant assessed as as mannose release after 16 hrs by HPLC relative to wild type enzyme
[7] = substrate: O=[N+]([O-])c1ccc(O[C@H]2O[C@H](CO)[C@@H](O)[C@H](O)[C@@H]2O)cc1; assay: as §3
[8] = substrate: O=[N+]([O-])c1ccc(O[C@H]2O[C@H](CO)[C@@H](O)[C@H](O)[C@@H]2O)c([N+](=O)[O-])c1; assay: as §3
[9] = substrate: OC[C@H]1O[C@H](O[C@H]2[C@@H](O)[C@H](O)[C@@H](CO)O[C@@H]2O)[C@@H](O)[C@@H](O)[C@@H]1O; assay: (§4) Activity of Bacteroides thetaiotaomicron GH92 alpha-mannosidase 3990 Q602A mutant assessed as as mannose release after 16 hrs by HPLC relative to wild type enzyme
[10] = substrate: O=[N+]([O-])c1ccc(O[C@H]2O[C@H](CO)[C@@H](O)[C@H](O)[C@@H]2O)cc1; assay: as §4
[11] = substrate: OC[C@H]1O[C@H](O[C@H]2[C@@H](O)[C@H](O)[C@@H](CO)O[C@@H]2O)[C@@H](O)[C@@H](O)[C@@H]1O; assay: Activity of Bacteroides thetaiotaomicron GH92 alpha-mannosidase GH92 alpha-mannosidase 4092 assessed as mannose release after 16 hrs by HPLC
Summary of the method: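 Yeast mannan or ovalbumin (mostly high-mannose N-glycans) at 1 mg ml−1 was incubated with recombinant IMAC-purified enzyme from E. coli. The methods give enzyme at 2 μM and the table footnote gives 1 μM. Buffer was 100 mM sodium HEPES pH 7.0 with 1 mg ml−1 BSA and 2 mM CaCl2. Aliquots were taken at 1 and 16 h and boiled 10 min. Mannose was measured by HPLC and scored by signal: >500 nC +++, 200–500 ++, <200 +.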

[12] = substrate: OC[C@H]1O[C@H](O[C@H]2[C@@H](O)[C@H](O)[C@@H](CO)O[C@@H]2O)[C@@H](O)[C@@H](O)[C@@H]1O; assay: (§5) Ratio of Kcat to Km for Bacteroides thetaiotaomicron GH92 alpha-mannosidase GH92 alpha-mannosidase 4092 assessed as mannose release after 16 hrs by HPLC
[13] = substrate: O=[N+]([O-])c1ccc(O[C@H]2O[C@H](CO)[C@@H](O)[C@H](O)[C@@H]2O)cc1; assay: as §5

B1: Alpha-1,2-mannosidase (BT_3990) (Bacteroides thetaiotaomicron), Q8A0N1 N601A (protein)
chain: MKRLLLIACILNCTLLSQAKDWTQYVNPLMGSQSTFELSTGNTYPAIARPWGMNFWTPQTGKMGDGWQYTYTANKIRGFKQTHQPSPWINDYGQFSIMPIVGQPVFDEEKRASWFAHKGEVATPYYYKVYLAEHDIVTEMTPTERAVLFRFTFPENDHSYVVVDAFDKGSYIKIIPEENKIIGYTTRNSGGVPENFKNYFIIEFDKPFTYKATVENGNLQENVAEQTTDHAGAIIGFKTRKGEQVNARIASSFISFEQAAANMNELGKDNIEQLAQKGKDAWNQVLGKIEVEGGNLDQYRTFYSCLYRSLLFPRKFYELDANGQPIHYSPYNGQVLPGYMFTDTGFWDTFRCLFPLLNLMYPSVNKEMQEGLINTYLESGFFPEWASPGHRGCMVGNNSASILVDAYMKGVKVDDIKTLYEGLIHGTENVHPEVSSTGRLGYEYYNKLGYVPYDVKINENAARTLEYAYDDWCIYRLAKELKRPKKEISLFAKRAMNYKNLFDKESKLMRGRNEDGTFQSPFSPLKWGDAFTEGNSWHYTWSVFHDPQGLIDLMGGKEMFVTMMDSVFAVPPIFDDSYYGQVIHEIREMTVMNMGNYAHGAQPIQHMIYLYDYAGQPWKAQYWLRQVMDRMYTPGPDGYCGDEDNGQTSAWYVFSALGFYPVCPGTDEYVMGTPLFKKATLHFENGNSLVIDAPNNSTENFYIDSMSFNGADHTKNYLRHEDLFKGGTIKVDMSNRPNLNRGTKEEDMPYSFSKE
kcat/Km [1]: 250 M⁻¹ s⁻¹ | kcat/Km [2]: 0.05 M⁻¹ s⁻¹ | kcat/Km [3]: 6.17 M⁻¹ s⁻¹ | Km [4]: 3.3 mM | kcat [4]: 0.85 s⁻¹ | Km [5]: 9.7 mM | kcat [5]: 0.00055 s⁻¹

B2: Alpha-1,2-mannosidase (BT_3990) (Bacteroides thetaiotaomicron), Q8A0N1 Q602A (protein)
chain: MKRLLLIACILNCTLLSQAKDWTQYVNPLMGSQSTFELSTGNTYPAIARPWGMNFWTPQTGKMGDGWQYTYTANKIRGFKQTHQPSPWINDYGQFSIMPIVGQPVFDEEKRASWFAHKGEVATPYYYKVYLAEHDIVTEMTPTERAVLFRFTFPENDHSYVVVDAFDKGSYIKIIPEENKIIGYTTRNSGGVPENFKNYFIIEFDKPFTYKATVENGNLQENVAEQTTDHAGAIIGFKTRKGEQVNARIASSFISFEQAAANMNELGKDNIEQLAQKGKDAWNQVLGKIEVEGGNLDQYRTFYSCLYRSLLFPRKFYELDANGQPIHYSPYNGQVLPGYMFTDTGFWDTFRCLFPLLNLMYPSVNKEMQEGLINTYLESGFFPEWASPGHRGCMVGNNSASILVDAYMKGVKVDDIKTLYEGLIHGTENVHPEVSSTGRLGYEYYNKLGYVPYDVKINENAARTLEYAYDDWCIYRLAKELKRPKKEISLFAKRAMNYKNLFDKESKLMRGRNEDGTFQSPFSPLKWGDAFTEGNSWHYTWSVFHDPQGLIDLMGGKEMFVTMMDSVFAVPPIFDDSYYGQVIHEIREMTVMNMGNYAHGNAPIQHMIYLYDYAGQPWKAQYWLRQVMDRMYTPGPDGYCGDEDNGQTSAWYVFSALGFYPVCPGTDEYVMGTPLFKKATLHFENGNSLVIDAPNNSTENFYIDSMSFNGADHTKNYLRHEDLFKGGTIKVDMSNRPNLNRGTKEEDMPYSFSKE
kcat/Km [6]: 383 M⁻¹ s⁻¹ | kcat/Km [7]: 0.35 M⁻¹ s⁻¹ | kcat/Km [8]: 20 M⁻¹ s⁻¹ | Km [9]: 16 mM | kcat [9]: 6 s⁻¹ | Km [10]: 6.6 mM | kcat [10]: 0.00233 s⁻¹

B3: Alpha-1,2-mannosidase (BT_4092) (Bacteroides thetaiotaomicron), Q8A0C9 (protein)
chain: MKKLVYLIIFFLYSTVMNAQLKDLVQYVNTLQGTDSNFGLSYGNTYPTTGMPYGMHMWSAQTGKNGDGFKYMYAVDKIRAFSQSHQCSPWVSDYAVYSFMPMVGELVVNQDARATKFSHDNEIAKPHYYKVTFDNGITTEMAPTTRGVHLRFSYPTTGDAYLVLDGYTDMSEIKIDPAKRQISGWVNNQRFVNDSKSFRNYFVVQFDKPFEDYGVWENQKDEVFPQKLDGAGKGYGAFIKFKKGSKVQAKAASSYISAEQALITLNKELGKDKNLEVTKARGQKTWNEVLNRIVVEGCTDEQMKTFYSCLFRANLFSRKFYERKENGEPYYYSPYNGKIYDGYMYTDNGFWDTFRSQFPLTNILHPTMQGRYMNALLAAQEQCGWLPSWSSPGETGGMLGNHSISLLADAWAKGIRDFDPEKALKAYAHEAMNKGPWGGANGRGFWKEYFQLGYVPYPESMGSSAQTMEYAYDDFCGYQLAKMVGNKHYQEVFARQMYNYKNVFDKSIGFMRGKGVDGKWQEPFDPLEWGGPFCEGNAWHYTWSVFHDVQGLIDLFGSDEKFTTKIDSVFTIPNIIKPGTYGGVIHEMKEMELANMGQYAHGNQPIQHMPYLYCYAGQPWKTQYWVRQIVERLYNSTEKGYPGDEDQGGMSSWYILSSLGIYAVCPGTDEYVIGSPLFKKATITMENGNKFVIEAPENSKENLYIQSATLNGRLLDKNYIHYDDIAEGGVLKFEMGSQPNKERCTSKYAAPFSLSKE
Km [11]: 2 mM | kcat [11]: 1.83 s⁻¹ | kcat/Km [12]: 900 M⁻¹ s⁻¹ | kcat/Km [13]: 1.12 M⁻¹ s⁻¹
